The entries come from a sample that favours hits as a whole.
KDM4C inh: blocks human GASC-1 (KDM4C) demethylase activity. Q9H3R0. GST-KDM4C 2-372, H3K9me3 peptide, LANCE TR-FRET. inhibition, % at 12.5 µM. 0.15% of 96,000 active. AID 720574;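 active = mean replicate inhibition above about 25%, with at least 55% of replicates also reaching it, limit read from the data, passing the limit was not always enough; inconclusive = only one of those two conditions met; inactive = neither condition met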
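System: N-terminal GST-fused human GASC-1 (KDM4C) fragment, residues 2-372 / Amount: 10 nM GST-KDM4C in enzyme reaction / Also added: H3K9me3 peptide with Fe(II)/2OG / Times: 30 min demethylation and 1 h detection at room temperature / Signal: LANCE TR-FRET / Read-out basis: Fall in 671/618 emission ratio as inhibition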
IDH1 mut inh: IDH1 R132H (human) inhibition; 0.18% of 70,000 active; AID 624101; O75874; IDH1 R132H reductase, diaphorase/resazurin fluorescence, 60 min; inhibition, % at 10 µM; in the data active = inhibition above about 34%; inconclusive = no clear call, values can overlap the other calls; inactive = below about 11%;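 note: 0% = DMSO and 100% = no enzyme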
Target sequence (O75874 whole entry R132H): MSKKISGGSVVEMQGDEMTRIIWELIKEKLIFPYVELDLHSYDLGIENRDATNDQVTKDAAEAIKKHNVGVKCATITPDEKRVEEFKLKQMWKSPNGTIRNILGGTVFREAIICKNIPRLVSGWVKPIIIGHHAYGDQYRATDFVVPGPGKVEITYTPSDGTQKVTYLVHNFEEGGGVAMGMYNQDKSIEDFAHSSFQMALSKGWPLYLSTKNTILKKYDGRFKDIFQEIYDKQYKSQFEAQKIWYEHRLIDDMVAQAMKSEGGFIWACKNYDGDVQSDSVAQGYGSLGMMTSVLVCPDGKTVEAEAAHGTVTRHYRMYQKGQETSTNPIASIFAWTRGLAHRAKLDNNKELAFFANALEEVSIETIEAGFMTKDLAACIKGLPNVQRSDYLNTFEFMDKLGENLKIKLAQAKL
T cruzi growth-1: inhibitors of T. cruzi proliferation; T. cruzi beta-gal in NIH3T3, GalScreen luminescence, 90 h; inhibition, % at 8.34 µM; 5.9% of 77,000 active; AID 624255;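 active = mean inhibition above about 93%, with at least 55% of replicates each passing it, limit read from the data, passing the limit was not always enough; inconclusive = only one of those two conditions holds; inactive = neither condition holds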
T cruzi growth-2: inhibitors of T. cruzi proliferation | T. cruzi beta-gal in NIH3T3, GalScreen luminescence, 90 h | shares compounds with T cruzi growth-1 | inhibition, % at 8.35 µM | AID 651739 | 72% of 5,600 active;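 active = mean replicate inhibition above about 95% and at least 55% of replicates individually reaching it, limit read from the data; inconclusive = only one of the two criteria is met; inactive = neither criterion is met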
T cruzi growth-3: inhibitors of T. cruzi proliferation. shares compounds with T cruzi growth-1. T. cruzi beta-gal in NIH3T3, GalScreen luminescence, 90 h. inhibition, % at 2.09 µM. 21% of 5,600 active. AID 651740;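 active = mean inhibition above about 95%, with at least 55% of replicates also reaching it, limit read from the data; inconclusive = meets just one of the two conditions; inactive = meets neither condition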;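 note: plate controls were neutral control median for no effect and positive control median for full effect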
NIH3T3 tox: cytotoxicity in mouse NIH/3T3 fibroblasts. cytotoxicity (signal decrease), % at 8.35 µM. 14% of 5,600 active. shares compounds with T cruzi growth-1. NIH/3T3 viability, CellTiter-Glo ATP luminescence, 90 h;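 active = mean signal decrease across replicates above about 35% based on untreated-well scatter, with enough replicates individually passing, limit read from the data; inconclusive = no rule stated though some were filed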;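 note: 0% = median of neutral control wells and 100% = median of positive control wells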
3T3 cytotox 2: NIH/3T3 (mouse) viability loss | inhibition, % at 24.9 µM | NIH/3T3 viability, CellTiter-Glo ATP luminescence, 90 h | 56% of 5,600 active | shares compounds with T cruzi growth-1 | AID 651744;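 active = mean loss of cell viability signal at or above a set limit, and enough replicates individually reaching it; inconclusive = meets only the mean limit or only the replicate share; inactive = meets neither condition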;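 note: 0% = median of neutral control wells and 100% = median of positive control wells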
Starred values were filed as active, the others as inactive; ? = inconclusive; · = not tested or not shown.

SMILES	KDM4C inh	IDH1 mut inh	T cruzi growth-1	T cruzi growth-2	T cruzi growth-3	NIH3T3 tox	3T3 cytotox 2
C/C=C/c1ccc([C@H]2[C@H](CO)N3CCCCN(S(=O)(=O)c4cccc(C)c4)C[C@@H]23)cc1	0	·	118*	107*	75	27	105*
CC(=O)O[C@@H]1CC[C@@]2(C)C(CC[C@@H](C)[C@]23Cc2c(O)cc4c(c2O3)CNC4=O)C1(C)C (some centres not stated)	·	2	·	·	·	·	·
CCn1c(SCC(=O)Nc2ccccc2C(F)(F)F)nnc1-c1ccc(N)cc1	·	1	·	·	·	·	·
CC(C)CC#Cc1ccc2c(c1)O[C@H](CN(C)C(=O)Cc1ccccc1)[C@@H](C)CN([C@@H](C)CO)S2(=O)=O	-1	0	127*	104*	111*	-2	104*
Cc1ccc(S(=O)(=O)N2C[C@H](O)COC[C@H]3O[C@@H](CC(=O)N[C@@H]4CCN(Cc5ccccc5)C4)CC[C@@H]32)cc1	-1	·	98*	76	61	-2	1
CC(C)C#Cc1ccc([C@H]2[C@H](C#N)N(C(=O)C3CCC3)[C@H]2CO)cc1	-3	·	97*	108*	31	0	6
O=C(Cn1cnc2scc(-c3cccc([N+](=O)[O-])c3)c2c1=O)Nc1ccc(F)c(Cl)c1	·	0	·	·	·	·	·
CC(C)C#Cc1ccc2c(c1)O[C@@H](CN(C)C(=O)C1CCCCC1)[C@@H](C)CN([C@@H](C)CO)S2(=O)=O	0	·	?	102*	83	17	107*
COc1ccccc1NC(=O)N1C[C@@H](O)COC[C@H]2O[C@H](CC(=O)NCCc3ccncc3)CC[C@@H]21	3	·	7	·	·	·	·
Cc1ccc(C)c(C(Nc2ccccn2)c2cc(Cl)c3cccnc3c2O)c1 (configuration not stated)	·	1	·	·	·	·	·
Cc1ccc2nc(-c3ccccn3)cc(C(=O)Nc3sc4c(c3C(N)=O)CCc3ccccc3-4)c2c1	·	0	·	·	·	·	·
CC(C)C#Cc1ccc([C@@H]2[C@H](CO)N3CCCCN(C(=O)NC(C)C)C[C@@H]23)cc1	1	·	103*	101*	89	12	85*
CCOc1ccc(NC(=O)CSc2nnc(-c3ccc(Cl)c(Cl)c3)n2C)cc1	·	0	·	·	·	·	·
C[C@H](CO)N1C[C@H](C)[C@@H](CN(C)Cc2ccc(C(F)(F)F)cc2)Oc2ccc(NC(=O)c3ccncc3)cc2CC1=O	1	1	96*	105*	33	14	59*
CC1(C)CC(n2c(SCC(N)=O)nc3c(c2=O)C2(CCCC2)Cc2ccccc2-3)CCO1 (configuration not stated)	·	0	·	·	·	·	·
N#C[C@H]1[C@H](c2ccc(C#Cc3ccccc3F)cc2)[C@H](CO)N1C(=O)C1CC1	-2	·	50	·	·	·	·
N#C[C@H]1[C@H](c2ccc(C#CC3CCCC3)cc2)[C@H](CO)N1C(=O)Cc1ccccn1	0	·	·	·	·	·	·
O=c1cc(-c2ccc(O)cc2)oc2cc(OC3OC(CO)C(O)C(O)C3OC3OCC(O)(CO)C3O)cc(O)c12 (configuration not stated)	·	-1	·	·	·	·	·
C[C@H]1CN([C@@H](C)CO)C(=O)c2cc(/C=C/c3ccccc3)cnc2O[C@H]1CN(C)Cc1ccc2c(c1)OCO2	-1	0	72	·	·	·	·
Cc1ccc(NC(=O)CSc2ncccn2)cc1Cl	·	0	·	·	·	·	·
C[C@H]1CN([C@@H](C)CO)S(=O)(=O)c2ccc(C#CCN(C)C)cc2O[C@H]1CN(C)C(=O)CC1CC1	7	0	?	100*	78	2	9
COc1ccc(NC(=O)CN(c2ccccc2F)S(C)(=O)=O)cc1Cl	·	0	·	·	·	·	·
CCCC#Cc1ccc([C@H]2[C@@H](C#N)N(C(=O)C3CCCCC3)[C@H]2CO)cc1	-1	·	91	·	·	·	·
